From ChEMBL document CHEMBL1141585, “5,5,6-Fused tricycles bearing imidazole and pyrazole 6-methylidene penems as broad-spectrum inhibitors of beta-lactamases” (Bioorg Med Chem, 2008)
The source made the active and inactive calls. No cut-off for these calls is given here.

Columns and labels:
Escherichia coli [1] = experiment: Antibacterial efficacy against Escherichia coli LSU 80-8 infected ip dosed CD1 mouse model; type: functional
Method in brief: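 Female CD-1 mice, five per dose level, five dose levels per compound. Lethal intraperitoneal challenge (10–100 LD₅₀), then intravenous piperacillin alone or piperacillin plus inhibitor at a 4:1 (Pip:Inhibitor) ratio. Survival read at 7 days; ratios from three separate tests pooled; ED₅₀ by probit analysis.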

[2] = Inhibition of TEM1 beta-lactamase
Method in brief: (§1)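 Spectrophotometric β-lactamase inhibition assay (Bush method) with nitrocefin as substrate. Tazobactam standard included in each experiment. IC₅₀ derived by curve fitting.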

Escherichia coli [3] = experiment: Antimicrobial activity against Escherichia coli GC 2905 expressing P99 beta-lactamase after 18 to 24 hrs by broth microdilution method; type: functional
Method in brief: (§2)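 CLSI broth microdilution in Mueller–Hinton II broth. Serial dilutions of piperacillin alone or piperacillin plus inhibitor; inoculum 10⁵ CFU/ml. Piperacillin + tazobactam run as comparator. MIC read as endpoint.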

Escherichia coli [4] = experiment: Antimicrobial activity against Escherichia coli GC 2906 expressing Imi1 beta-lactamase after 18 to 24 hrs by broth microdilution method; type: functional; method in brief: as §2; note: test concentration or dose not given here
Escherichia coli [5] = experiment: Antimicrobial activity against Escherichia coli GC 2804 expressing imp beta-lactamase after 18 to 24 hrs by broth microdilution method; type: functional; method in brief: as §2; note: test concentration or dose not given here
Escherichia coli [6] = experiment: Antimicrobial activity against Escherichia coli GC 2805 expressing CcrA beta-lactamase after 18 to 24 hrs by broth microdilution method; type: functional; method in brief: as §2
Escherichia coli [7] = experiment: Antimicrobial activity against Escherichia coli GC 2253 expressing IRT2 beta-lactamase after 18 to 24 hrs by broth microdilution method; type: functional; method in brief: as §2; note: test concentration or dose not given here
Enterobacter cloacae [8] = experiment: Antimicrobial activity against Enterobacter cloacae GC 1477 expressing AmpC beta-lactamase after 18 to 24 hrs by broth microdilution method; type: functional; method in brief: as §2; note: test concentration or dose not given here
Enterobacter cloacae [9] = experiment: Antimicrobial activity against Enterobacter cloacae GC 4142 expressing AmpC beta-lactamase after 18 to 24 hrs by broth microdilution method; type: functional; method in brief: as §2; note: test concentration or dose not given here
Enterobacter cloacae [10] = experiment: Antimicrobial activity against Enterobacter cloacae GC 6991 expressing AmpC beta-lactamase after 18 to 24 hrs by broth microdilution method; type: functional; method in brief: as §2; note: test concentration or dose not given here
Enterobacter cloacae [11] = experiment: Antimicrobial activity against Enterobacter cloacae GC 1475 expressing P99 beta-lactamase after 18 to 24 hrs by broth microdilution method; type: functional; method in brief: as §2; note: test concentration or dose not given here
Serratia marcescens [12] = experiment: Antimicrobial activity against Serratia marcescens GC 1781 expressing Sme1 and AmpC beta-lactamase after 18 to 24 hrs by broth microdilution method; type: functional; method in brief: as §2; note: test concentration or dose not given here
Pseudomonas aeruginosa = experiment: Antimicrobial activity against Pseudomonas aeruginosa GC 1764 expressing AmpC beta-lactamase after 18 to 24 hrs by broth microdilution method; type: functional; method in brief: as §2; note: test concentration or dose not given here
[13] = system: Stenotrophomonas maltophilia; experiment: Antimicrobial activity against Stenotrophomonas maltophilia GC 1721 expressing L1 beta-lactamase after 18 to 24 hrs by broth microdilution method; type: functional; method in brief: as §2; note: test concentration or dose not given here
[14] = Inhibition of Imi1 beta lactamase
[15] = Inhibition of AmpC beta-lactamase; method in brief: as §1
Escherichia coli [16] = experiment: Antimicrobial activity against Escherichia coli GC 2844 after 18 to 24 hrs by broth microdilution method; type: functional; method in brief: as §2
Escherichia coli [17] = experiment: Antimicrobial activity against Escherichia coli GC 2847 expressing TEM1 beta-lactamase after 18 to 24 hrs by broth microdilution method; type: functional; method in brief: as §2; note: test concentration or dose not given here
Escherichia coli [18] = experiment: Antimicrobial activity against Escherichia coli GC 2920 expressing IRT2 beta-lactamase after 18 to 24 hrs by broth microdilution method; type: functional; method in brief: as §2
Escherichia coli [19] = experiment: Antimicrobial activity against Escherichia coli GC 2883 expressing OXA10 and PSE2 beta-lactamase after 18 to 24 hrs by broth microdilution method; type: functional; method in brief: as §2
Escherichia coli [20] = experiment: Antimicrobial activity against Escherichia coli GC 2894 expressing AmpC beta-lactamase after 18 to 24 hrs by broth microdilution method; type: functional; method in brief: as §2
Serratia marcescens [21] = experiment: Antimicrobial activity against Serratia marcescens GC 4132 expressing AmpC beta-lactamase after 18 to 24 hrs by broth microdilution method; type: functional; method in brief: as §2; note: test concentration or dose not given here
Escherichia coli [22] = experiment: Antimicrobial activity against Escherichia coli GC 2203 after 18 to 24 hrs by broth microdilution method; type: functional; method in brief: as §2
Staphylococcus aureus = experiment: Antimicrobial activity against Staphylococcus aureus GC 2216 after 18 to 24 hrs by broth microdilution method; type: functional; method in brief: as §2; note: test concentration or dose not given here

Structure (SMILES)	IC50 [2] [nM]	MIC (Escherichia coli [3]) [µg/mL]	MIC (Escherichia coli [4]) [µg/mL]	MIC (Escherichia coli [5]) [µg/mL]	MIC (Escherichia coli [6]) [µg/mL]	MIC (Escherichia coli [7]) [µg/mL]	MIC (Enterobacter cloacae [8]) [µg/mL]	MIC (Enterobacter cloacae [9]) [µg/mL]	MIC (Enterobacter cloacae [10]) [µg/mL]	MIC (Enterobacter cloacae [11]) [µg/mL]	MIC (Serratia marcescens [12]) [µg/mL]	MIC (Pseudomonas aeruginosa) [µg/mL]	MIC [13] [µg/mL]	IC50 [15] [nM]	MIC (Escherichia coli [16]) [µg/mL]	MIC (Escherichia coli [17]) [µg/mL]	MIC (Escherichia coli [18]) [µg/mL]	MIC (Escherichia coli [19]) [µg/mL]	MIC (Escherichia coli [20]) [µg/mL]	MIC (Serratia marcescens [21]) [µg/mL]	further results
CCN1CCN(C(=O)N[C@@H](C(=O)N[C@@H]2C(=O)N3[C@@H]2SC(C)(C)[C@@H]3C(=O)O)c2ccccc2)C(=O)C1=O [PIPERACILLIN]																					ED50 (Escherichia coli [1]): > 128 mg/kg
O=C([O-])C1=CS[C@@H]2/C(=C/c3cc4oc5c(n4n3)CCOC5)C(=O)N12.[Na+]	150	32	64	0.12	> 64	32	> 64	> 64	32	32	4	64	> 64	53	2	> 64	8	16	32	32	IC50 [14]: 2900 nM; MIC (Escherichia coli [22]): 2 µg/mL; MIC (Staphylococcus aureus): 64 µg/mL
Cn1c2ccccc2n2cc(/C=C3/C(=O)N4C(C(=O)[O-])=CS[C@H]34)nc12.[Na+]	24	32	16	< 0.06	> 64	32	> 64	> 64	32	64	2	64	> 64	16	4	> 64	4	64	32	16	IC50 [14]: 50 nM; MIC (Escherichia coli [22]): 2 µg/mL; MIC (Staphylococcus aureus): 64 µg/mL
C[C@]1(Cn2ccnn2)[C@H](C(=O)[O-])N2C(=O)C[C@H]2S1(=O)=O.[Na+] [TAZOBACTAM SODIUM]	100	64	2	< 0.06	> 64	2	> 64	64	> 64	64	0.5	> 64	> 64	84000	2	2	4	1	32	64	Activity [14]: inactive; MIC (Escherichia coli [22]): 1 µg/mL; MIC (Staphylococcus aureus): 0.5 µg/mL; ED50 (Escherichia coli [1]): 20 mg/kg
O=C([O-])C1=CS[C@@H]2/C(=C\c3cn4c(n3)nc3n4CCCC3)C(=O)N12.[Na+]	2.4	2	64	< 0.06	> 64	16	> 64	8	16	2	0.5	32	> 64	1.4	2	8	2	2	2	1	IC50 [14]: 14 nM; MIC (Escherichia coli [22]): 1 µg/mL; MIC (Staphylococcus aureus): 0.25 µg/mL; ED50 (Escherichia coli [1]): 32.5 mg/kg
O=C([O-])C1=CS[C@@H]2/C(=C\c3cn4c5c(sc4n3)COCC5)C(=O)N12.[Na+]	2.8	8	2	< 0.06	> 64	16	16	8	16	8	1	4	> 64	1.5	2	4	2	4	2	2	IC50 [14]: 100 nM; MIC (Escherichia coli [22]): 4 µg/mL; MIC (Staphylococcus aureus): 2 µg/mL; ED50 (Escherichia coli [1]): 25.3 mg/kg
CCOC(=O)N1CCc2c(oc3cc(/C=C4/C(=O)N5C(C(=O)[O-])=CS[C@H]45)nn23)C1.[Na+]	1.2	32	64	< 0.06	> 64	16	> 64	64	64	64	2	> 64	> 64	4	2	32	4	8	64	8	IC50 [14]: 98 nM; MIC (Escherichia coli [22]): 2 µg/mL; MIC (Staphylococcus aureus): 16 µg/mL
O=C([O-])C1=CS[C@@H]2/C(=C\c3cn4c5c(sc4n3)CCCC5)C(=O)N12.[Na+]	1.9	4	2	< 0.06	> 64	16	32	8	16	8	1	2	> 64	0.62	2	8	2	2	4	2	IC50 [14]: 33 nM; MIC (Escherichia coli [22]): 2 µg/mL; MIC (Staphylococcus aureus): < 0.06 µg/mL; ED50 (Escherichia coli [1]): 23.3 mg/kg
O=C([O-])C1=CS[C@@H]2/C(=C\c3cc4oc5c(n4n3)CCOC5)C(=O)N12.[Na+]	4.3	16	8	< 0.06	> 64	16	64	32	16	32	2	32	> 64	4	2	32	2	8	16	8	IC50 [14]: 140 nM; MIC (Escherichia coli [22]): 4 µg/mL; MIC (Staphylococcus aureus): 16 µg/mL
O=C([O-])C1=CS[C@@H]2/C(=C\c3cc4oc5c(n4n3)CCCC5)C(=O)N12.[Na+]	4	32	4	< 0.06	> 64	16	64	32	32	32	2	64	> 64	5.5	2	16	4	8	32	8	IC50 [14]: 160 nM; MIC (Escherichia coli [22]): 2 µg/mL; MIC (Staphylococcus aureus): 16 µg/mL
O=C([O-])C1=CS[C@@H]2/C(=C\c3cn4c5c(sc4n3)CCC5)C(=O)N12.[Na+]	1.4	4	2	< 0.06	> 64	8	16	4	16	4	1	2	> 64	2.1	2	4	2	2	2	2	MIC (Escherichia coli [22]): 2 µg/mL; MIC (Staphylococcus aureus): 2 µg/mL; ED50 (Escherichia coli [1]): 19 mg/kg
